Results on six compounds are retold here after ChEMBL document CHEMBL4699461, “Enhanced Production and Anticancer Properties of Photoactivated Perylenequinones” (J Nat Prod, 2020).

The structures appear in SMILES notation.

Usually EC50 stands for the concentration that produces a half-maximal response.

The subject of one assay is SK-MEL-28. The assay can be described thus: Cytotoxicity against human SK-MEL-28 cells assessed as reduction in cell viability preincubated for 16 hrs in dark condition subsequently incubated for 48 hrs by alamar blue assay. It is filed as cell-based.
Conditions: not given
The method, boiled down: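 SK-MEL-28 human melanoma cells, ~550,000–600,000 cells/mL, settled 3 h at 37 °C, 5% CO₂. Compounds were serially diluted in DPBS and tested over 1 nM to 300 μM. Plates were kept dark in the incubator for 16 h, then 48 h more. alamarBlue was then added for 15–16 h, and viability was read by fluorescence (ex 530, em 620 nm) to give EC₅₀.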
With `COC1=C(C(C)=O)C2=C(C)Cc3c(OC)c(=O)c(O)c4cc(OC)c5c(OC)cc(O)c6c(c2c3c4c56)C1=O`, the EC50 was 43700 nM.

Take `COc1c(O)c2c(=O)cc(OC)c3c4c(OC)cc(O)c5c(=O)c(OC)c6c(c(c1[C@H](C(C)=O)[C@](C)(O)C6)c23)c54`: the EC50 came to 130000 nM.

In the case of `COC1=C2c3c4c5c(c(O)cc(OC)c5c5c(OC)cc(O)c(c35)C1=O)C(=O)[C@H](OC)[C@]41C[C@](C)(O)[C@H]2[C@]1(C)O`, the EC50 is above 300000 nM.

`COC1=C2c3c4c5c(c(O)cc(OC)c5c5c(OC)cc(O)c(c35)C1=O)C(=O)[C@H](OC)[C@]41C[C@@](C)(O)[C@H]2[C@]1(C)O`: the EC50 is 132000 nM.

As to `COC1=C2c3c4c5c(c(O)cc(OC)c5c5c(OC)cc(O)c(c35)C1=O)C(=O)C[C@]41C[C@](C)(O)[C@H]2[C@]1(C)O`, the EC50 was found to be 98700 nM.

As for `COc1c(O)c2c(=O)cc(OC)c3c4c(OC)cc(=O)c5c(O)c(OC)c6c(c(c1C[C@@](C)(O)[C@@H]6C(C)=O)c23)c54`, the EC50 was determined as 39300 nM.

A further assay deals with SK-MEL-28. The experiment in a line: Phototherapeutic index, ratio of EC50 for cytotoxicity against human SK-MEL-28 cells in dark condition to EC50 for phototoxicity against human SK-MEL-28 cells preincubated for 16 hrs followed by irradiated with 100 J/cm2 625 nanometer red light for 60 mins.
Conditions: not given
In short, it runs like this:
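PI for red light, calculated as dark EC₅₀ divided by red-light EC₅₀ in SK-MEL-28 cells. Viability was read 48 h later by alamarBlue fluorescence.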
On to `COC1=C(C(C)=O)C2=C(C)Cc3c(OC)c(=O)c(O)c4cc(OC)c5c(OC)cc(O)c6c(c2c3c4c56)C1=O`, for which the “Ratio EC50” value is reported as 2783.

In the case of `COc1c(O)c2c(=O)cc(OC)c3c4c(OC)cc(O)c5c(=O)c(OC)c6c(c(c1[C@H](C(C)=O)[C@](C)(O)C6)c23)c54`, the “Ratio EC50” value stood at 2196.

Consider `COC1=C2c3c4c5c(c(O)cc(OC)c5c5c(OC)cc(O)c(c35)C1=O)C(=O)[C@H](OC)[C@]41C[C@](C)(O)[C@H]2[C@]1(C)O`, for which the “Ratio EC50” value is above 234.

Consider `COC1=C2c3c4c5c(c(O)cc(OC)c5c5c(OC)cc(O)c(c35)C1=O)C(=O)[C@H](OC)[C@]41C[C@@](C)(O)[C@H]2[C@]1(C)O`, for which the “Ratio EC50” value amounted to 219.

For `COC1=C2c3c4c5c(c(O)cc(OC)c5c5c(OC)cc(O)c(c35)C1=O)C(=O)C[C@]41C[C@](C)(O)[C@H]2[C@]1(C)O`, the “Ratio EC50” value is listed as 39.

`COc1c(O)c2c(=O)cc(OC)c3c4c(OC)cc(=O)c5c(O)c(OC)c6c(c(c1C[C@@](C)(O)[C@@H]6C(C)=O)c23)c54`: the “Ratio EC50” value is on record as 2569.

The subject of a further assay is SK-MEL-28. The assay can be described thus: Phototoxicity against human SK-MEL-28 cells assessed as reduction in cell viability preincubated for 16 hrs followed by irradiated with 100 J/cm2 625 nanometer red light for 60 mins and measured after 48 hrs by alamar blue assay. Format: functional, cell-based. Particulars: SK-MEL-28, light or radiation study. The method, boiled down:
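Cells (SK-MEL-28, ~550,000–600,000 cells/mL) were dosed with compound at 1 nM–300 μM in DPBS dilutions, with a 16 h drug-to-light interval at 37 °C. They were irradiated with a 625 nm LED array at 27.8 mW/cm² to 100 J/cm². After 48 h of incubation, alamarBlue was added for 15–16 h and fluorescence was read (ex 530, em 620 nm) to give EC₅₀.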
For orientation: Resazurin is reduced to fluorescent resorufin, in cell work by metabolically active cells.
For the compound `COC1=C(C(C)=O)C2=C(C)Cc3c(OC)c(=O)c(O)c4cc(OC)c5c(OC)cc(O)c6c(c2c3c4c56)C1=O`, the EC50 is 15.7 nM.

Consider `COc1c(O)c2c(=O)cc(OC)c3c4c(OC)cc(O)c5c(=O)c(OC)c6c(c(c1[C@H](C(C)=O)[C@](C)(O)C6)c23)c54`, for which the EC50 worked out at 59.2 nM.

`COC1=C2c3c4c5c(c(O)cc(OC)c5c5c(OC)cc(O)c(c35)C1=O)C(=O)[C@H](OC)[C@]41C[C@](C)(O)[C@H]2[C@]1(C)O`: the EC50 was 1280 nM.

Turning to `COC1=C2c3c4c5c(c(O)cc(OC)c5c5c(OC)cc(O)c(c35)C1=O)C(=O)[C@H](OC)[C@]41C[C@@](C)(O)[C@H]2[C@]1(C)O`, the EC50 was determined as 603 nM.

In the case of `COC1=C2c3c4c5c(c(O)cc(OC)c5c5c(OC)cc(O)c(c35)C1=O)C(=O)C[C@]41C[C@](C)(O)[C@H]2[C@]1(C)O`, the EC50 was 2550 nM.

In the case of `COc1c(O)c2c(=O)cc(OC)c3c4c(OC)cc(=O)c5c(O)c(OC)c6c(c(c1C[C@@](C)(O)[C@@H]6C(C)=O)c23)c54`, the half-maximal effective concentration (EC50) was 15.3 nM.

A further assay concerns SK-MEL-28. The experiment in a line: Phototoxicity against human SK-MEL-28 cells assessed as reduction in cell viability preincubated for 16 hrs followed by irradiated with 100 J/cm2 400 to 700 nanometer visible light for 48 mins and measured after 48 hrs by alamar blue assay. Particulars: SK-MEL-28, light or radiation study.
`COC1=C(C(C)=O)C2=C(C)Cc3c(OC)c(=O)c(O)c4cc(OC)c5c(OC)cc(O)c6c(c2c3c4c56)C1=O`: the EC50 was found to be 14.7 nM.

On to `COc1c(O)c2c(=O)cc(OC)c3c4c(OC)cc(O)c5c(=O)c(OC)c6c(c(c1[C@H](C(C)=O)[C@](C)(O)C6)c23)c54`, for which the EC50 came out at 53.5 nM.

Turning to `COC1=C2c3c4c5c(c(O)cc(OC)c5c5c(OC)cc(O)c(c35)C1=O)C(=O)[C@H](OC)[C@]41C[C@](C)(O)[C@H]2[C@]1(C)O`, the EC50 stood at 135 nM.

For the compound `COC1=C2c3c4c5c(c(O)cc(OC)c5c5c(OC)cc(O)c(c35)C1=O)C(=O)[C@H](OC)[C@]41C[C@@](C)(O)[C@H]2[C@]1(C)O`, the 50% effective concentration (EC50) amounted to 172 nM.

Take `COC1=C2c3c4c5c(c(O)cc(OC)c5c5c(OC)cc(O)c(c35)C1=O)C(=O)C[C@]41C[C@](C)(O)[C@H]2[C@]1(C)O`: the EC50 worked out at 176 nM.

As for `COc1c(O)c2c(=O)cc(OC)c3c4c(OC)cc(=O)c5c(O)c(OC)c6c(c(c1C[C@@](C)(O)[C@@H]6C(C)=O)c23)c54`, the EC50 was 10.3 nM.

The next assay deals with SK-MEL-28. The assay can be described thus: Phototherapeutic index, ratio of EC50 for cytotoxicity against human SK-MEL-28 cells in dark condition to EC50 for phototoxicity against human SK-MEL-28 cells preincubated for 16 hrs followed by irradiated with 100 J/cm2 400 to 700 nanometer visible light for 48 mins.
Conditions: not given
With `COC1=C(C(C)=O)C2=C(C)Cc3c(OC)c(=O)c(O)c4cc(OC)c5c(OC)cc(O)c6c(c2c3c4c56)C1=O`, the “Ratio EC50” value amounted to 2973.

For the compound `COc1c(O)c2c(=O)cc(OC)c3c4c(OC)cc(O)c5c(=O)c(OC)c6c(c(c1[C@H](C(C)=O)[C@](C)(O)C6)c23)c54`, the “Ratio EC50” value stood at 2430.

Consider `COC1=C2c3c4c5c(c(O)cc(OC)c5c5c(OC)cc(O)c(c35)C1=O)C(=O)[C@H](OC)[C@]41C[C@](C)(O)[C@H]2[C@]1(C)O`, for which the “Ratio EC50” value is listed as above 2222.

Turning to `COC1=C2c3c4c5c(c(O)cc(OC)c5c5c(OC)cc(O)c(c35)C1=O)C(=O)[C@H](OC)[C@]41C[C@@](C)(O)[C@H]2[C@]1(C)O`, the “Ratio EC50” value is listed as 767.

With `COC1=C2c3c4c5c(c(O)cc(OC)c5c5c(OC)cc(O)c(c35)C1=O)C(=O)C[C@]41C[C@](C)(O)[C@H]2[C@]1(C)O`, the “Ratio EC50” value was found to be 561.

With `COc1c(O)c2c(=O)cc(OC)c3c4c(OC)cc(=O)c5c(O)c(OC)c6c(c(c1C[C@@](C)(O)[C@@H]6C(C)=O)c23)c54`, the “Ratio EC50” value amounted to 3816.
